ChEMBL document CHEMBL1123930, “Structure-activity relationships among di- and tetramine disulfides related to benextramine” (1987)
The source made the active and inactive calls. The calls are words filed in the database; no cut-off is given here.

Assays:
Type in all cases: functional
[1] = molecular target: Adrenergic receptor alpha (Rattus norvegicus) (UniProt P15823+P23944+P43140+P22086+P19328+P22909); assay: Irreversible inhibition against Norepinephrine (NE)-induced response in rat vas deferens with benextramine (BHC) as standard at a concentration of 2 x 10e-5 M
Summary of the method: (§1)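 Rat vas deferens tissues were held at 32 °C under 95% O2/5% CO2 at 0.50 g loading tension, with contractions recorded by force transducer. After 1 h equilibration and a medium change, antagonist was incubated for 30 min, then drained and washed out for 30 min. Cumulative NE concentration-response curves followed. The fall in maximal response, as percent of control, is reported as mean ± SEM of five experiments.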

Rattus norvegicus [2] = organism: Rattus norvegicus; assay: Irreversible inhibition against Norepinephrine (NE)-induced response in rat vas deferens with benextramine (BHC) as standard at a concentration of 10e-4 M; summary of the method: as §1
Rattus norvegicus [3] = organism: Rattus norvegicus; assay: Irreversible inhibition against Norepinephrine (NE)-induced response in rat vas deferens with benextramine (BHC) as standard at a concentration of 2 x 10e-5 M; Inactive; summary of the method: as §1
Rattus norvegicus [4] = organism: Rattus norvegicus; assay: Irreversible inhibition against Norepinephrine (NE)-induced response in rat vas deferens with benextramine (BHC) as standard at a concentration of 6 x 10e-6 M; summary of the method: as §1
Rattus norvegicus [5] = organism: Rattus norvegicus; assay: Irreversible inhibition against Norepinephrine (NE)-induced response in rat vas deferens with benextramine (BHC) as standard at a concentration of 10e-4 M; Inactive; summary of the method: as §1

SMILES | inhibition [1] | inhibition at 100 µM (Rattus norvegicus [2]) | inhibition (Rattus norvegicus [3]) | other results
COc1ccc(C(O)CNCCCCCCNCCSSCCNCCCCCCNCC(O)c2ccc(OC)c(OC)c2)cc1OC (stereo not given) | 87% | – | – | –
COc1ccc(C(O)CNCCCCCCNCCSSCCNCCCCCCNCC(O)c2ccc(OC)cc2)cc1 (stereo not given) | 81% | – | – | –
COc1ccccc1CNCCCCCCOCCSSCCOCCCCCCNCc1ccccc1OC | 36% | – | – | –
c1ccc2c(c1)OCC(CNCCCCCCNCCSSCCNCCCCCCNCC1COc3ccccc3O1)O2 (stereo not given) | – | 53% | inactive | –
CN(CCCCCCN1CCCC1)CCSSCCN(C)CCCCCCN1CCCC1 | 41% | – | – | –
c1ccc2c(c1)CCN2CCCCCCNCCSSCCNCCCCCCN1CCc2ccccc21 | 37% | – | – | –
c1cc2c(cc1COCCCCCCNCCSSCCNCCCCCCOCc1ccc3c(c1)OCO3)OCO2 | – | 45% | inactive | –
COc1cc(C(O)CNCCCCCCNCCSSCCNCCCCCCNCC(O)c2cc(OC)c(OC)c(OC)c2)cc(OC)c1OC (stereo not given) | 98% | – | – | –
COc1ccccc1CNCCCCCCNCCSSCCNCCCCCCNCc1ccccc1OC [BENEXTRAMINE] | 100% | – | – | inhibition at 6 µM (Rattus norvegicus [4]): 35%
COc1ccccc1COCCCCCCNCCSSCCNCCCCCCOCc1ccccc1OC | 58% | – | – | –
COc1ccccc1C(O)CNCCCCCCNCCSSCCNCCCCCCNCC(O)c1ccccc1OC (stereo not given) | 82% | – | – | –
CC(C)(C)NCCSSCCNC(C)(C)C | – | – | inactive | inhibition (Rattus norvegicus [5]): inactive
C(CCCN1CCCCC1)CCNCCSSCCNCCCCCCN1CCCCC1 | 100% | – | – | inhibition at 6 µM (Rattus norvegicus [4]): 56%
OC(CNCCCCCCNCCSSCCNCCCCCCNCC(O)c1ccccc1)c1ccccc1 (stereo not given) | 13% | 40% | – | –
c1ccc(CNCCCCCCOCCSSCCOCCCCCCNCc2ccccc2)cc1 | 32% | – | – | –
OC(CNCCCCCCNCCSSCCNCCCCCCNCC(O)c1ccc2c(c1)OCO2)c1ccc2c(c1)OCO2 (stereo not given) | 43% | – | – | –
CN(CCCCCCNCc1ccccc1N)CCSSCCN(C)CCCCCCNCc1ccccc1N | – | 38% | inactive | –
CN(CCCCCCN1CNc2ccccc2C1)CCSSCCN(C)CCCCCCN1CNc2ccccc2C1 | – | 6% | inactive | –
C(CCCN1CCCC1)CCNCCSSCCNCCCCCCN1CCCC1 | 98% | – | – | –
c1ccc(COCCCCCCNCCSSCCNCCCCCCOCc2ccccc2)cc1 | 60% | – | – | –

SMILES | inhibition [1] | inhibition at 100 µM (Rattus norvegicus [2]) | inhibition (Rattus norvegicus [3]) | other results
NC(CCCCCNCCSSCCNCCCCCC(N)Cc1ccccc1)Cc1ccccc1 (stereo not given) | 57% | – | – | –
c1csc(CNCCCCCCNCCSSCCNCCCCCCNCc2cccs2)c1 | 70% | – | – | –
c1ccc(CCNCCCCCCNCCSSCCNCCCCCCNCCc2ccccc2)cc1 | – | 32% | inactive | –
Nc1ccccc1CNCCCCCCNCCSSCCNCCCCCCNCc1ccccc1N | 79% | – | – | –
c1ccc2c(c1)CCN(CCCCCCNCCSSCCNCCCCCCN1CCc3ccccc3C1)C2 | – | 66% | inactive | –
c1ccc2c(c1)OC[C@@H](CNCCCCCCNCCSSCCNCCCCCCNC[C@@H]1COc3ccccc3O1)O2 | – | 68% | inactive | –
Nc1ccccc1C(=O)NCCCCCCNCCSSCCNCCCCCCNC(=O)c1ccccc1N | – | 55% | inactive | –
c1ccc2c(CNCCCCCCNCCSSCCNCCCCCCNCc3c[nH]c4ccccc34)c[nH]c2c1 | – | 46% | inactive | –
CN(CCCCCCN1CCCCC1)CCSSCCN(C)CCCCCCN1CCCCC1 | 34% | – | – | –
COc1cccc(C(O)CNCCCCCCNCCSSCCNCCCCCCNCC(O)c2cccc(OC)c2)c1 (stereo not given) | 91% | – | – | –
O=C(Cc1ccccc1)NCCCCCCNCCSSCCNCCCCCCNC(=O)Cc1ccccc1 | 44% | – | – | –
C1CCN(CCSSCCN2CCCCC2)CC1 | – | – | inactive | inhibition (Rattus norvegicus [5]): inactive
c1ccc2c(c1)CN(CCCCCCNCCSSCCNCCCCCCN1COc3ccccc3C1)CO2 | – | 34% | inactive | –
c1ccc2c(c1)OC[C@H](CNCCCCCCNCCSSCCNCCCCCCNC[C@H]1COc3ccccc3O1)O2 | – | 79% | inactive | –
c1ccc2c(c1)CN(CCCCCCNCCSSCCNCCCCCCN1CNc3ccccc3C1)CN2 | 89% | – | – | –
Oc1ccc(C(O)CNCCCCCCNCCSSCCNCCCCCCNCC(O)c2ccc(O)c(O)c2)cc1O (stereo not given) | 92% | – | – | –
c1ccc(CNCCSSCCNCc2ccccc2)cc1 | 12% | 48% | – | –
Cn1ccc(CNCCCCCCNCCSSCCNCCCCCCNCc2ccn(C)c2)c1 | 100% | – | – | inhibition at 6 µM (Rattus norvegicus [4]): 54%
c1coc(CNCCCCCCNCCSSCCNCCCCCCNCc2ccco2)c1 | 100% | – | – | inhibition at 6 µM (Rattus norvegicus [4]): 79%
CCN(CC)CCSSCCN(CC)CC | – | – | inactive | inhibition (Rattus norvegicus [5]): inactive
